Laboratory results from PMC8717676 (The Journal of nutritional biochemistry, 2011).
pIC50: −log10 of the molar value. Several values for one entry are separate records, joined by “and”; a condition that tells them apart may be missing. Equal entries are not always repeated. Where two headings read alike, the source gives them in different places.

Experiments:
[1] = target: membrane-bound F1Fo-ATPase (Escherichia coli, UniProt P0ABA6+P0ABB0+P0ABB4); experiment: ATP hydrolysis by membrane vesicles; format: biochemical, E. coli; conditions: for pIC50: two replicates of 5-6 concentrations
F1-ATPase = F1-ATPase (Escherichia coli, UniProt P0ABA6+P0ABB0+P0ABB4); experiment: ATP hydrolysis by purified F1-ATPase, colorimetric phosphate release; format: biochemical, E. coli; conditions: for pIC50: read-out: F1-ATPase Activity IC50
Sequence of F1-ATPase (P0A6E6 2-139): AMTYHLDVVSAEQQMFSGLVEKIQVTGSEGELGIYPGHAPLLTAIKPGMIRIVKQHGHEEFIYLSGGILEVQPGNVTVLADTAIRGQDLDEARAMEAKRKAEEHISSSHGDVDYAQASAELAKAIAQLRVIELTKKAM
Sequence of F1-ATPase (P0ABB4 2-460): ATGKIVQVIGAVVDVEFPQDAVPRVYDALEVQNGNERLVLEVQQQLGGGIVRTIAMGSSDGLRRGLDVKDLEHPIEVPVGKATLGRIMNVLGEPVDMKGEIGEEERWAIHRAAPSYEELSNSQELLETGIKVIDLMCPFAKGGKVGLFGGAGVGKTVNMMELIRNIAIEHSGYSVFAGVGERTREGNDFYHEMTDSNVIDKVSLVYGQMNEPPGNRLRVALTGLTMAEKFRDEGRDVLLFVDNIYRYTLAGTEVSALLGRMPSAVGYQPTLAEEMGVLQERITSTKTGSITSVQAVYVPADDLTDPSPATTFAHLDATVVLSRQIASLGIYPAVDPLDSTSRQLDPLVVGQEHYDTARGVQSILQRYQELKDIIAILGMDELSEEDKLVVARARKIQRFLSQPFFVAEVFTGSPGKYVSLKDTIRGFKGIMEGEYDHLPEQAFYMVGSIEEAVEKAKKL
Sequence of F1-ATPase (P0ABB0 whole entry): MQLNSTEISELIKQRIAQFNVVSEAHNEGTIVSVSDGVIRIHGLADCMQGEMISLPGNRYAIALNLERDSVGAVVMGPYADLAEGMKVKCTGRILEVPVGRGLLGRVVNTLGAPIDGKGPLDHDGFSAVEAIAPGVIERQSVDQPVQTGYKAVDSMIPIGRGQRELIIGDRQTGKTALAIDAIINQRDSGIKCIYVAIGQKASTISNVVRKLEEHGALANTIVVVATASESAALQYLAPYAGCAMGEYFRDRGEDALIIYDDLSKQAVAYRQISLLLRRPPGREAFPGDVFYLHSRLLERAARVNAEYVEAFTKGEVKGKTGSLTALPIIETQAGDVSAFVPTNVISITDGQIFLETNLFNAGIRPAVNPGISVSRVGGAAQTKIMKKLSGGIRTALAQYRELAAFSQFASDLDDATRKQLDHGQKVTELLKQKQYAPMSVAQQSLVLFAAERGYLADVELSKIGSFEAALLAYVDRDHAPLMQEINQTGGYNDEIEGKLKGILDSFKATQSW
Sequence of F1-ATPase (P0ABA4 whole entry, further chain): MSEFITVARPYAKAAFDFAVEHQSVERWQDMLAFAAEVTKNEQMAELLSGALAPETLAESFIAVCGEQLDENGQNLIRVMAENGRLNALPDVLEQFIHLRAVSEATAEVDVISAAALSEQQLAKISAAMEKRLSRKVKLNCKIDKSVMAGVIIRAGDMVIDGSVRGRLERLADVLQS
Sequence of F1-ATPase (P0ABA6 whole entry): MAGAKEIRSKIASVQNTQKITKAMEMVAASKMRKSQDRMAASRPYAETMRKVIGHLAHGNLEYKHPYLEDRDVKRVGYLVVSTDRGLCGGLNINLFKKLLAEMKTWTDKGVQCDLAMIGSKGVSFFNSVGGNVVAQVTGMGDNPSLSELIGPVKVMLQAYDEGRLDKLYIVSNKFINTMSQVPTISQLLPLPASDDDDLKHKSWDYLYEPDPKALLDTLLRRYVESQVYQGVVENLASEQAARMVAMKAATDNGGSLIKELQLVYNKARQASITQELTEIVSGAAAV

NDH-1 (Complex I) = NDH-1 (Complex I) (Escherichia coli, UniProt P31979); experiment: NDH-1 NADH oxidase activity in membrane vesicles; format: biochemical, E. coli; conditions: for NDH-1 Deamino-NADH oxidase Maximum inhibition: strain 1100 membranes
[2] = target: NDH-2 (alternative NADH dehydrogenase) (Escherichia coli, UniProt P00393); experiment: NDH-2 NADH oxidase activity in membrane vesicles of strain BA14; format: biochemical, E. coli
Sequence of NDH-2 (alternative NADH dehydrogenase) (P00393 whole entry): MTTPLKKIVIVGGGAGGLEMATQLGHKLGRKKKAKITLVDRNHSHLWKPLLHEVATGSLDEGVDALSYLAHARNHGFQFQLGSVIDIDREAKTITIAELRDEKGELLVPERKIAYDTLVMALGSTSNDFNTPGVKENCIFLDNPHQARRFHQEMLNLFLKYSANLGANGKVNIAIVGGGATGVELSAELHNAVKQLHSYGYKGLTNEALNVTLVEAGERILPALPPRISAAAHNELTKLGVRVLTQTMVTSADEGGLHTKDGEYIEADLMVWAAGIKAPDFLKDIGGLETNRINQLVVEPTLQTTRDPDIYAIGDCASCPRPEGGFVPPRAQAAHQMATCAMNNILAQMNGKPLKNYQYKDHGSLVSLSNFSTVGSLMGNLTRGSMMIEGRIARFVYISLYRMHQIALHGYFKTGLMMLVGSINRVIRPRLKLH

[3] = system: ATP synthase from E. coli; conditions: cited from earlier work
[4] = system: rat liver mitochondrial ATP synthase; conditions: read-out: IC50, rat liver mitochondrial ATP synthase; cited from earlier work
[5] = system: superoxide production by NDH-1 and NDH-2; format: biochemical, E. coli
Method in brief: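 E. coli membrane vesicles, prepared at pH 6.0, from strain MWC215 (no NDH-2) or BA14 (nuo deletion, no NDH-1); 200 μg in 0.2 ml of 50 mM MOPS pH 7.3 with 10 mM MgCl2. Preincubated 5 min with increasing test compound, then 5 μM MitoSOX plus 1.25 mM NADH added. Dark, 15 min, 30 °C; fluorescence 510/580 nm. Background controls: no NADH; SOD (150 units).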

[6] = membrane vesicles from wild type strain 1100
[7] = read-out: Membrane-bound ATPase Activity IC50, membrane vesicles from wild type strain 1100
[8] = read-out: NDH-2 NADH oxidase IC50, strain BA14 membranes, 250 μM NADH

Molecule	Membrane-bound ATPase Activity Maximum inhibition [1, 6] [%]	F1-ATPase Activity Maximum inhibition (F1-ATPase) [%]	pIC50 (F1-ATPase)	NDH-1 Deamino-NADH oxidase Maximum inhibition (NDH-1 (Complex I)) [%]	NDH-2 NADH oxidase Maximum inhibition ([2]; strain BA14 membranes) [%]	extent of inhibition of E. coli ATP synthase [3]	also measured
O=c1c(O)cc([C@H]2Oc3cc(O)cc(O)c3C[C@H]2O)cc2c([C@H]3Oc4cc(O)cc(O)c4C[C@H]3O)cc(O)c(O)c12 [TF1, theaflavin]	85	85	5.40	95	75	–	pIC50 ([1]; Membrane-bound ATPase Activity IC50, membrane vesicles from wild type strain 1100): ~4.22 and 4.22; pIC50 (NDH-1 (Complex I)): 4.35; pIC50 [2]: 5.52
O=C(O[C@@H]1Cc2c(O)cc(O)cc2O[C@@H]1c1cc(=O)c(O)c2c(O)c(O)cc([C@H]3Oc4cc(O)cc(O)c4C[C@H]3O)c2c1)c1cc(O)c(O)c(O)c1 [TF2A, theaflavin-3-gallate]	95	90	5.52	95	95	–	pIC50 [1, 7]: 4.70; pIC50 [2, 8]: 5.46
O=C(O[C@@H]1Cc2c(O)cc(O)cc2O[C@@H]1c1cc(O)c(O)c2c(=O)c(O)cc([C@H]3Oc4cc(O)cc(O)c4C[C@H]3O)cc12)c1cc(O)c(O)c(O)c1 [TF2B, theaflavin-3′-gallate]	95	95	5.82	95	90	–	pIC50 [1, 7]: 4.82; pIC50 [2, 8]: 5.60
NC12CC3CC(CC(C3)C1)C2 [amantidin]	–	–	–	–	–	complete inhibition	–
O=c1cc(-c2ccccc2)oc2cc(O)c(O)c(O)c12 [baicalein]	–	–	–	–	–	complete inhibition	–
Oc1cc(O)c2c(c1)O[C@H](c1ccc(O)c(O)c1)[C@H](O)C2 [epicatechin, (−) epicatechin]	–	–	–	–	–	complete inhibition	pIC50 ([3]; read-out: IC50, E. coli ATP synthase): 2.40
O=c1c(O)c(-c2ccc(O)cc2O)oc2cc(O)cc(O)c12 [morin]	–	–	–	–	–	complete inhibition	–
Oc1cc(O)cc(/C=C/c2ccc(O)c(O)c2)c1 [piceatannol]	–	–	–	–	–	complete inhibition	–
CC(N)C12CC3CC(CC(C3)C1)C2 (stereo not shown) [rimantadin]	–	–	–	–	–	complete inhibition	–
COc1cc(C2Oc3cc([C@H]4Oc5cc(O)cc(O)c5C(=O)[C@@H]4O)ccc3OC2CO)ccc1O (stereo partly shown) [silibinin]	–	–	–	–	–	complete inhibition	–
(−) epigallocatechin gallate [EGCG, reference compound]	95	90	5.35	90	65	–	pIC50 [1, 7]: ~4.52 and 4.52; pIC50 [2, 8]: 4.70; pIC50 [4]: 4.77
theaflavin-3,3′-digallate [TF3]	–	–	–	–	–	–	concentration at which superoxide production was completely eliminated ([5]; NADH oxidation by each dehydrogenase): about 15 μM; effect on superoxide production ([5]; added at levels in the range of the IC50 value): superoxide did not increase, but rather decreased
